# Test results published in ChEMBL document CHEMBL4270599, “Synthesis of a 3'-C-ethynyl-β-d-ribofuranose purine nucleoside library: Discovery of C7-deazapurine analogs as potent antiproliferative nucleosides” (Eur J Med Chem, 2018).
# How the values were obtained:
# 786-0 = experiment: Growth inhibition of human 786-0 cells assessed as cell growth at 10^-7 M incubated for 48 hrs by sulforhodamine B assay relative to control; format: functional; conditions: 786-0, 48 h, read-out: Activity
# SF-295 = experiment: Growth inhibition of human SF295 cells assessed as cell growth at 10^-7 M incubated for 48 hrs by sulforhodamine B assay relative to control; format: functional; conditions: SF-295, 48 h, read-out: Activity
# PC-3 [1] = experiment: Growth inhibition of human PC3 cells assessed as cell growth at 10^-6 M incubated for 48 hrs by sulforhodamine B assay relative to control; format: functional; conditions: PC-3, 48 h, read-out: Activity
# KM12 = experiment: Growth inhibition of human KM12 cells assessed as cell growth at 10^-8 M incubated for 48 hrs by sulforhodamine B assay relative to control; format: functional; conditions: KM12, 48 h, read-out: Activity
# UACC-62 = experiment: Cytotoxicity against human UACC62 cells after 48 hrs by SRB assay; format: functional; conditions: UACC-62, 48 h
# T47D = experiment: Growth inhibition of human T47D cells assessed as cell growth at 10^-8 M incubated for 48 hrs by sulforhodamine B assay relative to control; format: functional; conditions: read-out: Activity
# A549 [2] = experiment: Growth inhibition of human A549/ATCC cells assessed as cell growth at 10^-4 M incubated for 48 hrs by sulforhodamine B assay relative to control; format: functional; conditions: A549, 48 h, read-out: Activity
# PC-3 [3] = experiment: Cytotoxicity against human PC3 cells after 48 hrs by SRB assay; format: functional; conditions: PC-3, 48 h
# A549 [4] = experiment: Growth inhibition of human A549/ATCC cells assessed as cell growth at 10^-7 M incubated for 48 hrs by sulforhodamine B assay relative to control; format: functional; conditions: A549, 48 h, read-out: Activity
# HT-29 = experiment: Growth inhibition of human HT-29 cells assessed as cell growth at 10^-8 M incubated for 48 hrs by sulforhodamine B assay relative to control; format: functional; conditions: HT-29, 48 h, read-out: Activity
# OVCAR-8 = experiment: Growth inhibition of human OVCAR8 cells assessed as cell growth at 10^-7 M incubated for 48 hrs by sulforhodamine B assay relative to control; format: functional; conditions: OVCAR-8, 48 h, read-out: Activity
# NCI-H23 = experiment: Cytotoxicity against human NCI-H23 cells after 48 hrs by SRB assay; format: functional; conditions: NCI-H23, 48 h
# A498 = experiment: Growth inhibition of human A498 cells assessed as cell growth at 10^-8 M incubated for 48 hrs by sulforhodamine B assay relative to control; format: functional; conditions: A498, 48 h, read-out: Activity
# OVCAR-4 = experiment: Cytotoxicity against human OVCAR4 cells after 48 hrs by SRB assay; format: functional; conditions: OVCAR-4, 48 h
# [5] = Antiproliferative activity against HMVEC-d cells after 4 days by Coulter counter method; format: cell-based; conditions: Homo sapiens, 96 h
# Outline: (§1)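 Primary HUVEC, primary HMVEC-d and the HMEC-1 line seeded at 20,000 cells/well in gelatin-coated plates in EC growth medium (EGM2). After overnight incubation, 5-fold compound dilutions added. Cells proliferated four days with compound, then trypsinized and counted by Coulter counter to derive IC₅₀.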
# UO-31 = experiment: Cytotoxicity against human UO31 cells after 48 hrs by SRB assay; format: functional; conditions: UO-31, 48 h
# DU-145 = experiment: Growth inhibition of human DU145 cells assessed as cell growth at 10^-7 M incubated for 48 hrs by sulforhodamine B assay relative to control; format: functional; conditions: DU-145, 48 h, read-out: Activity
# NCI/ADR-RES = experiment: Growth inhibition of human NCI/ADR-RES cells assessed as cell growth at 10^-8 M incubated for 48 hrs by sulforhodamine B assay relative to control; format: functional; conditions: read-out: Activity
# SN12C = experiment: Growth inhibition of human SN12C cells assessed as cell growth at 10^-4 M incubated for 48 hrs by sulforhodamine B assay relative to control; format: functional; conditions: read-out: Activity
# SNB-19 = experiment: Cytotoxicity against human SNB19 cells after 48 hrs by SRB assay; format: functional; conditions: SNB-19, 48 h
# U-251 = experiment: Growth inhibition of human U251 cells assessed as cell growth at 10^-4 M incubated for 48 hrs by sulforhodamine B assay relative to control; format: functional; conditions: U-251, 48 h, read-out: Activity
# HMEC-1 = experiment: Antiproliferative activity against HMEC1 cells after 4 days by Coulter counter method; format: cell-based; conditions: Homo sapiens, HMEC-1, 96 h; outline: as §1
# Hs-578T = experiment: Growth inhibition of human Hs 578T cells assessed as cell growth at 10^-6 M incubated for 48 hrs by sulforhodamine B assay relative to control; format: functional; conditions: read-out: Activity
# [6] = read-out: LC50 (the source's name)
# [7] = read-out: pLC50 (the source's name) (converted)
smiles,measurement,setting,value
C#C[C@@]1(O)[C@@H](CO)O[C@@H](n2cc(Cl)c3c(N)ncnc32)[C@@H]1O,growth at 0.1 µM,786-0,89 to 94%
same,growth at 0.1 µM,SF-295,66 to 77%
same,growth at 1 µM,PC-3 [1],9 to 11%
same,growth at 0.01 µM,KM12,85 to 88%
same,CC50,UACC-62; [6],> 100000 nM
same,TGI,UACC-62; read-out: TGI,383 nM
same,GI50,UACC-62; read-out: pGI50 (converted),170 nM
same,TGI,UACC-62; read-out: pTGI (converted),380 nM
same,growth at 0.01 µM,T47D,71 to 84%
same,growth at 100 µM,A549 [2],8 to 12%
same,GI50,PC-3 [3]; read-out: GI50,173 to 211 nM
same,CC50,PC-3 [3]; [6],> 100000 nM
same,TGI,PC-3 [3]; read-out: TGI,3520 to 4540 nM
same,growth at 0.1 µM,A549 [4],61 to 77%
same,growth at 0.01 µM,HT-29,83 to 92%
same,growth at 0.1 µM,OVCAR-8,35 to 39%
same,GI50,NCI-H23; read-out: GI50,173 to 213 nM
same,TGI,NCI-H23; read-out: TGI,716 to 1280 nM
same,CC50,NCI-H23; [7],> 100000 nM
same,growth at 0.01 µM,A498,103 to 107%
same,GI50,OVCAR-4; read-out: GI50,292 to 358 nM
same,CC50,OVCAR-4; [6],> 100000 nM
same,TGI,OVCAR-4; read-out: TGI,1980 to 5620 nM
same,IC50,[5],< 1.28 nM
same,GI50,UO-31; read-out: GI50,153 to 173 nM
same,TGI,UO-31; read-out: TGI,472 to 1780 nM
same,CC50,UO-31; [7],> 100000 nM
same,growth at 0.1 µM,DU-145,51 to 61%
same,growth at 0.01 µM,NCI/ADR-RES,77 to 82%
same,growth at 100 µM,SN12C,1%
same,GI50,SNB-19; read-out: GI50,21 to 204 nM
same,TGI,SNB-19; read-out: TGI,294 nM
same,CC50,SNB-19; [7],> 100000 nM
same,TGI,SNB-19; read-out: pTGI (converted),295 nM
same,growth at 100 µM,U-251,1%
same,IC50,HMEC-1,3.5 nM
same,growth at 1 µM,Hs-578T,25 to 77%
